Measured values from different studies.
Compare with care: the assays were run in different laboratories.
Target: Fibroblast growth factor receptor 1 (FGFR1, Homo sapiens, UniProt P11362)

Cn1cc(Cl)c2c(Oc3c(F)cc(Nc4cc(Cl)nc(N)n4)cc3F)ccnc21 — remaining binding (cell-free assay, competition with immobilised ligand; 0.1 µM): 100%
COc1cc2nccc(Oc3ccc(NC(=O)c4c5n(n(-c6ccc(F)cc6)c4=O)CCCC5)cc3)c2cc1OC — inhibition (enzyme activity, inhibitor; 0.1 µM): -7%
CS(=O)(=O)c1cc(C2(NC(=O)c3cncc4c3cnn4-c3ccc(F)cc3)CC2)ccn1 — remaining binding (cell-free assay, competition with immobilised ligand; 1 µM): 95%
COc1cc(/C=C/C(=O)CC(=O)/C=C/c2ccc(O)c(OC)c2)ccc1O — activity vs control (enzyme activity, inhibitor; 1 µM): 102%
C/C=C/C(=O)Nc1ccc(-n2nc3c(=O)[nH]nc(N)c3c2-c2oc3ccc(C)cc3c2C)cc1 — inhibition (enzyme activity, inhibitor, ELISA; 10 nM): 20.2%
C[C@@H]1CCN(C(=O)CC#N)C[C@@H]1N(C)c1ncnc2[nH]ccc12 — remaining signal (cell-free assay; 0.5 µM): 101%
Cc1cc(NC(=O)c2cccc3cc(-c4cccc5[nH]nc(N)c45)ccc23)ccc1F — activity vs control (enzyme activity, inhibitor; 0.1 µM): 95%
COc1ccc(/C=C/C(=O)c2ccc(NC3=C(Cl)C(=O)c4ccccc4C3=O)cc2)cc1O — inhibition (enzyme activity, inhibitor, ADP detection; 1 µM): > 70%
CNC(=O)c1cc(Oc2ccc(NC(=O)Nc3ccc(Cl)c(C(F)(F)F)c3)cc2)ccn1 — inhibition (enzyme activity, inhibitor; 0.3 µM): 69%
COc1cc2ncnc(Nc3ccc(Oc4ccccc4)c(C)c3C)c2cc1OC — inhibition (enzyme activity, inhibitor; 1 µM): -2%
N#CCCc1ccc2c(c1)-c1[nH]c3ccc([N+](=O)[O-])cc3c1CC(=O)N2 — remaining signal (cell-free assay; 0.5 µM): 91.9%
CNc1cccc2cc(C(=O)Nc3ccc(C(=O)O)cc3)c(=O)[nH]c12 — inhibition (enzyme activity, inhibitor; 10 µM): 9.9%
CCC(=N\O)/C(C)=C/c1ccc(F)cc1 — remaining binding (cell-free assay, competition with immobilised ligand; 1 µM): 100%
Clc1ccc(Nc2nnc(Cc3ccncc3)c3ccccc23)cc1 — remaining signal (cell-free assay; 0.5 µM): 97.2%
CN(c1ccnc(CNc2nc(Nc3ccc4c(c3)CC(=O)N4)ncc2C(F)(F)F)n1)S(C)(=O)=O — remaining binding (cell-free assay, competition with immobilised ligand; 1 µM): 82%
CC/C(=N\NC(=O)NCc1cccc(O)c1)c1ccc(O)c(C)c1O — inhibition (enzyme activity, inhibitor; 0.1 µM): 6.1%
Nc1ncnc2occ(-c3ccc(NC(=O)Nc4cc(C(F)(F)F)ccc4F)cc3)c12 — remaining signal (cell-free assay; 20 µM): 0.15%
CNCc1ccccc1-c1csc([C@H](C)Nc2nc(C)nc3cc(OC)c(OC)cc23)c1 — remaining binding (cell-free assay, competition with immobilised ligand; 1 µM): 100%
Cc1ccc(C(=O)Nc2ccc(CN3CCN(C)CC3)c(C(F)(F)F)c2)cc1C#Cc1cnc2cccnn12 — remaining signal (cell-free assay; 23.5 nM): 4.8%
CCCS(=O)(=O)Nc1ccc(F)c(C(=O)c2c[nH]c3ncc(-c4ccc(Cl)cc4)cc23)c1F — inhibition (enzyme activity, inhibitor; 1 µM): < 10%
COc1cc2ncnc(Nc3ccc(F)c(Cl)c3)c2cc1OCCCN1CCOCC1 — remaining signal (cell-free assay; 0.5 µM): 96.4%
Cc1cc(C)c(-n2ccn3nc(-c4cccnc4)cc23)cc1NC(=O)c1cc(C#N)cc(S(F)(F)(F)(F)F)c1 — remaining binding (cell-free assay, competition with immobilised ligand; 0.1 µM): 85.5%
CCOC(=O)c1c(C)[nH]c(/C=C2\C(=O)Nc3ccccc32)c1C — remaining signal (cell-free assay; 0.5 µM): 78.6%
CC(C)(O)c1cncc(-c2nc3ccc(F)cc3n2C2CC2)c1 — remaining binding (cell-free assay, competition with immobilised ligand; 1 µM): 100%
CN(c1ncccc1CNc1nc(Nc2ccc3c(c2)CC(=O)N3)ncc1C(F)(F)F)S(C)(=O)=O — inhibition (enzyme activity, inhibitor; 1 µM): 80.1%
CSc1cccnc1N1CCN(Cc2nc3ccccc3[nH]2)CC1 — remaining binding (cell-free assay, competition with immobilised ligand; 1 µM): 100%
C=CC(=O)Nc1cc(Nc2nccc(Nc3cc(Cl)c(F)cc3C(C)(C)O)n2)c(OC)cc1N1CC[C@@H](N(C)C)C1 — inhibition (enzyme activity, inhibitor; 1 µM): 3%
